The species entered for assay [1] is Rattus norvegicus. Description: Selectivity ratio of IC50 for BuChE in Wistar rat plasma to IC50 for AChE in Wistar rat brain homogenate. The assay is classed as tissue-based.
Assay [2] addresses T1, Acetylcholinesterase (Rattus norvegicus) (UniProt P37136).
T1 sequence (whole entry): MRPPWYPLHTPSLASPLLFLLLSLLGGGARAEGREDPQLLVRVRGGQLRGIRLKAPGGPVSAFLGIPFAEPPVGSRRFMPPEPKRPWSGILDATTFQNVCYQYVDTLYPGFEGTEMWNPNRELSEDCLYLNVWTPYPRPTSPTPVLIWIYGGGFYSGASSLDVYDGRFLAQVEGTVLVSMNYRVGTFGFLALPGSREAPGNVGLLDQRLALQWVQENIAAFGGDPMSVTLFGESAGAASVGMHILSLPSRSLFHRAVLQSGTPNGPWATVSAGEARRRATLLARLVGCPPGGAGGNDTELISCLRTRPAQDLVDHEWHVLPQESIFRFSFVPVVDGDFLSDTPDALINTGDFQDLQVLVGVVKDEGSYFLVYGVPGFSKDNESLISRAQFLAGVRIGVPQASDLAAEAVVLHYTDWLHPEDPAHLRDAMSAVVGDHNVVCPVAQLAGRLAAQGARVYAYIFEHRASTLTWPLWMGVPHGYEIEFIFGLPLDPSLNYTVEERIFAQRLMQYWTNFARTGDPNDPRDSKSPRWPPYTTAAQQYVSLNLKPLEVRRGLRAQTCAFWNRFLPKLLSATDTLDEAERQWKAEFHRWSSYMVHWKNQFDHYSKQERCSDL
Description: (§1) Inhibition of AChE in Wistar rat brain homogenate using acetylthiocholine iodide as substrate after 0.5 hrs by Ellman's method. The assay is classed as tissue-based. The method in brief:
(§2)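 Male Wistar ST rats (8–10 weeks old). Inhibitor is preincubated with homogenate (3:10 v/v) for 0.5 h at 37 °C. Ellman assay in 0.1 M phosphate with DTNB (10 mM stock) and acetylthiocholine (75 mM stock). A412 is recorded for 2 min at 25 °C, and the last-minute change gives activity. Four dose-response curves.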
(In Ellman's method for cholinesterases, released thiocholine reacts with DTNB.)

The target of assay [3] is T2, Acetylcholinesterase (Rattus norvegicus, UniProt P37136).
T2 sequence (P37136 whole entry): T1 sequence (whole entry)
The description is as §1. The assay is classed as tissue-based. The method in brief: as §2

The target of assay [4] is Butyrylcholinesterase (Rattus norvegicus) (UniProt Q9JKC1). Description: (§3) Inhibition of BuChE in Wistar rat plasma using acetylthiocholine iodide as substrate after 0.5 hrs by Ellman's method.
Assay [5] addresses Butyrylcholinesterase (Rattus norvegicus, UniProt Q9JKC1). Described as §3.

Sequence of Butyrylcholinesterase (Q9JKC1 whole entry): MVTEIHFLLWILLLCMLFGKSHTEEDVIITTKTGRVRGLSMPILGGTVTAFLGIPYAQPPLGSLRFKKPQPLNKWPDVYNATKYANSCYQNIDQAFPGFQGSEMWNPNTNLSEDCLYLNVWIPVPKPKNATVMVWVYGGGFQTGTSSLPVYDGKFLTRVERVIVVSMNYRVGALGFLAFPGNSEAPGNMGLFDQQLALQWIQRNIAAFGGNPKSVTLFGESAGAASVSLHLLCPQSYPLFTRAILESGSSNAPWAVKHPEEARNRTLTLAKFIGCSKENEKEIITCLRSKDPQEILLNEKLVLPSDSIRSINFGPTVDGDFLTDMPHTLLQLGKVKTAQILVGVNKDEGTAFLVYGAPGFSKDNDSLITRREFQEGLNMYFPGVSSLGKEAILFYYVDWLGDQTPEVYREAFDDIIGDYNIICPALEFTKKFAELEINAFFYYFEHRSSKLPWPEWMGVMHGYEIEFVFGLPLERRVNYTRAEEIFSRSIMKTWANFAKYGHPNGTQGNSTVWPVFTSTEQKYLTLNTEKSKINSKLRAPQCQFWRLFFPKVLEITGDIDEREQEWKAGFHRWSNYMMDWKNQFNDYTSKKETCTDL
Sequence of Butyrylcholinesterase (Rattus norvegicus) (Q9JKC1 as listed by the source): as the sequence (Q9JKC1 whole entry) above

Broadly, the IC50 is the concentration at which inhibition is half-maximal. `C=CCC12CC(=O)N(C)C1N(C)c1ccc(OC(=O)Nc3ccccc3)cc12` (racemic): the Ratio IC50 in assay [1] is 14. Also, the inhibition entry in assay [2] and in assay [4] was “Dose-dependent effect” in each case. For the same compound, the figures for the IC50 in assay [3] and in assay [5] were 4.73 µM and 65.3 µM, respectively.

In the case of `C=CCC12CCN(C)C1N(C)c1ccc(OC(=O)Nc3ccccc3)cc12` (racemic), the Ratio IC50 in assay [1] is above 27. Moreover, the inhibition entry in assay [2] and in assay [4] was “Dose-dependent effect” throughout. Also, the IC50 in assay [3] is 3.77 µM; in assay [5], above 100 µM.

`CCCC12CCN(C)C1N(C)c1ccc(OC(=O)Nc3ccccc3)cc12` (racemic): in assay [1], the Ratio IC50 was above 27. The inhibition result in assay [2] and in assay [4] was “Dose-dependent effect” each time. In addition, the IC50 in assay [3] was 3.66 µM; in assay [5], above 100 µM.

`CN1CC[C@@]2(C)c3cc(OC(=O)Nc4ccccc4)ccc3N(C)C12` (stereo partly specified): the Ratio IC50 in assay [1] worked out at 1100. Besides, the inhibition result in assay [2] and in assay [4] was “Dose-dependent effect” in each case. Moreover, the IC50 stood at 0.0283 µM in assay [3] and 30 µM in assay [5].

Regarding `C=CCC12CCN(C)C1N(C)c1ccc(OC(=O)Nc3ccc(C(C)C)cc3)cc12` (racemic), the inhibition entry in assay [2] and in assay [4] was “Dose-dependent effect” each time. The concentration for half-maximal inhibition (IC50) in assay [3] and in assay [5] was above 10 µM throughout.

For the compound `CCC(C)(C)C12CCN(C)C1N(C)c1ccc(OC(=O)Nc3ccccc3)cc12` (racemic), the Ratio IC50 in assay [1] is above 5.4. Also, the inhibition result in assay [2] and in assay [4] was “Dose-dependent effect” each time. The IC50 in assay [3] is 18.4 µM; in assay [5], above 100 µM.

For `C=CC12CCN(C)C1N(C)c1ccc(OC(=O)Nc3ccccc3)cc12` (racemic), the Ratio IC50 in assay [1] was above 40. The inhibition result in assay [2] and in assay [4] was “Dose-dependent effect” in each case. For the same compound, the IC50 in assay [3] was 0.749 µM; in assay [5], above 30 µM.

Turning to `C=C[C@@]12CCN(C)[C@@H]1N(C)c1ccc(OC(=O)Nc3ccccc3)cc12`, the Ratio IC50 in assay [1] was 65. Also, the inhibition entry in assay [2] and in assay [4] was “Dose-dependent effect” in each case. For the same compound, the IC50 in assay [3] is 0.644 µM; in assay [5] it was 41.9 µM.

Consider `C=CCC12CCN(C)C1N(C)c1ccc(OC(=O)Nc3ccccc3F)cc12` (racemic), for which the Ratio IC50 in assay [1] turned out to be 25. The inhibition result in assay [2] and in assay [4] was “Dose-dependent effect” in each case. The IC50 in assay [3] stood at 3.55 µM; in assay [5] it was 87.3 µM.

With `C=CCC12CCN(C)C1N(C)c1ccc(OC(=O)Nc3ccc(Br)cc3)cc12` (racemic), the inhibition entry in assay [2] and in assay [4] was “Dose-dependent effect” in each case. Also, the IC50 in assay [3] and in assay [5] was above 10 µM in each case.

On to `CC[C@]12CCN(C)[C@@H]1N(C)c1ccc(OC(=O)Nc3ccccc3)cc12`, for which the Ratio IC50 in assay [1] was found to be 97. For the same compound, the inhibition entry in assay [2] and in assay [4] was “Dose-dependent effect” throughout. In addition, the IC50 in assay [3] stood at 0.373 µM; in assay [5], 36.2 µM.

`C=CC[C@]12CCN(C)[C@@H]1N(C)c1ccc(OC(=O)Nc3ccccc3)cc12`: the Ratio IC50 in assay [1] was above 79. The inhibition entry in assay [2] and in assay [4] was “Dose-dependent effect” each time. In addition, the IC50 is 1.26 µM in assay [3] and above 100 µM in assay [5].

Take `CNC(=O)Oc1ccc2c(c1)[C@]1(C)CCN(C)[C@@H]1N2C` [PHYSOSTIGMINE]: the inhibition result in assay [2] and in assay [4] was “Dose-dependent effect” throughout. In assay [5], the IC50 came to 0.0584 µM.

`CCC12CCN(C)C1N(C)c1ccc(OC(=O)Nc3ccccc3)cc12` (racemic): the Ratio IC50 in assay [1] was 76. The inhibition entry in assay [2] and in assay [4] was “Dose-dependent effect” throughout. For the same compound, the IC50 in assay [3] was found to be 0.397 µM; in assay [5] it was 30 µM.

As to `CCC(C)(C)[C@@]12CCN(C)[C@@H]1N(C)c1ccc(OC(=O)Nc3ccccc3)cc12`, in assay [1], the Ratio IC50 is above 11. Moreover, the inhibition entry in assay [2] and in assay [4] was “Dose-dependent effect” each time. Besides, the results for the IC50 in assay [3] and in assay [5] were 9.5 µM and above 100 µM, respectively.

Consider `C=CCC12CCN(C)C1N(C)c1ccc(OC(=O)Nc3ccc(F)cc3)cc12` (racemic), for which, in assay [1], the Ratio IC50 was above 23. Besides, the inhibition entry in assay [2] and in assay [4] was “Dose-dependent effect” each time. For the same compound, the IC50 in assay [3] is 4.36 µM; in assay [5], above 100 µM.

The values above are taken from ChEMBL document CHEMBL2057067, “Synthesis of phenserine analogues and evaluation of their cholinesterase inhibitory activities” (Bioorg Med Chem, 2012).
